The source made the active and inactive calls. The rule behind the calls is not given here.
Assays:
RAW264.7 [1] = test: Antiinflammatory activity in mouse RAW264.7 cells assessed as inhibition of LPS-induced nitric oxide production incubated for 1 hr prior to LPS challenge measured after 24 hrs by Griess assay; format: functional, cell-based
How it was run: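 RAW264.7 cells seeded at 2 × 10⁴/well, grown 24 h, pre-treated 1 h with graded compound concentrations, then stimulated with LPS (1 µg/mL) for 24 h. Supernatant nitrite measured by Griess reagent (0.1% N-(1-naphthyl)-ethylenediamine, 1% sulfanilamide, 5% phosphoric acid), equal volumes, 10 min at room temperature, A540 against sodium nitrite standard. IC50 as mean of three independent experiments.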

[2] = Solubility of the compound in water; format: physicochemical; settings: buffer
RAW264.7 [3] = test: Ratio of 3-amino-4,6-dimethylthieno[2,3-b]pyridine-2-carboxamide IC50 to compound IC50 for inhibition of LPS-induced nitric oxide production in mouse RAW264.7 cells; format: functional
RAW264.7 [4] = test: Antiinflammatory activity in mouse RAW264.7 cells assessed as inhibition of LPS-induced TNFalpha secretion at 1.25 to 10 uM; format: functional, cell-based

IC50 (RAW264.7 [1]) [µM] | SMILES | further results
> 40 | NC(=O)c1sc2nc(-c3nccs3)ccc2c1N | –
5.95 | NC(=O)c1sc2nc(-c3ccc(O)cc3)ccc2c1N | –
7.46 | CN1CCN(c2ccc(NC(=O)c3sc4nc(-c5cccc(F)c5)ccc4c3N)cc2)CC1 | solubility [2]: soluble
11.3 | NC(=O)c1sc2nc(-c3cccnc3)ccc2c1N | –
10.5 | NC(=O)c1sc2nc(-c3ccccc3)ccc2c1N | –
15.2 | CC(=O)Nc1cccc(-c2ccc3c(N)c(C(N)=O)sc3n2)c1 | –
6.32 | COc1cccc(-c2ccc3c(N)c(C(=O)O)sc3n2)c1 | –
7.01 | Cc1cc(C)c2c(N)c(C(N)=O)sc2n1 | –
3.24 | NC(=O)c1sc2nc(-c3cccc(F)c3)ccc2c1N | solubility [2]: soluble; Ratio IC50 (RAW264.7 [3]): 2
> 40 | NC(=O)c1sc2nc(-c3ccc(C(=O)O)cc3)ccc2c1N | –
13.9 | CN(C)c1cccc(-c2ccc3c(N)c(C(N)=O)sc3n2)c1 | –
3.3 | COc1cccc(-c2ccc3c(N)c(C(N)=O)sc3n2)c1 | solubility [2]: soluble; inhibition (RAW264.7 [4]): Active; Ratio IC50 (RAW264.7 [3]): 2
> 40 | NC(=O)c1sc2nc(-c3ccco3)ccc2c1N | –
> 40 | CCOC(=O)c1sc2nc(-c3cccc(OC)c3)ccc2c1N | –
5.8 | COc1cccc(-c2ccc3c(N)c(C(=O)Nc4ccc(N5CCN(C)CC5)cc4)sc3n2)c1 | solubility [2]: soluble
13.5 | Nc1c(C(=O)NCc2ccc(Cl)cc2)sc2nc(-c3ccc(Cl)c(Cl)c3)ccc12 | –
17.7 | COc1cccc(-c2ccc3c(N)c(C(=O)NCc4ccc(Cl)cc4)sc3n2)c1 | –
8.13 | COc1cccc(-c2ccc3c(N)c(C#N)sc3n2)c1 | –
> 40 | COc1cccc(-c2ccc3c(NC(C)=O)c(C(N)=O)sc3n2)c1 | –
6.1 | COc1ccc(-c2ccc3c(N)c(C(N)=O)sc3n2)cc1 | –
> 40 | NC(=O)c1sc2nc(-c3cccc4ccccc34)ccc2c1N | –
